HNF4A DNA FP = change in binding of human HNF4A to DNA, primary screen, biochemical, fluorescence polarization, FITC-DNA. 1 h. activity change, % at 10 µM. hit rate 0.3% among 360,000. AID 1224865, 2016; in the data active = activity change above about 30%, passing the limit was not always enough
ATG4B inh = ATG4B protease inhibitors, primary screen, biochemical, fluorescence, uHTS; AID 504462, 2011; hit rate 0.51% among 340,000; inhibition, % at 8.33 µM; ATG4B cleavage of LC3-PLA2, NBD-HPC fluorescence, 1 h; Cysteine protease ATG4B (Homo sapiens), Q9Y4P1; in the data active = inhibition above about 40%
Target sequence (Q9Y4P1 whole entry, looked up): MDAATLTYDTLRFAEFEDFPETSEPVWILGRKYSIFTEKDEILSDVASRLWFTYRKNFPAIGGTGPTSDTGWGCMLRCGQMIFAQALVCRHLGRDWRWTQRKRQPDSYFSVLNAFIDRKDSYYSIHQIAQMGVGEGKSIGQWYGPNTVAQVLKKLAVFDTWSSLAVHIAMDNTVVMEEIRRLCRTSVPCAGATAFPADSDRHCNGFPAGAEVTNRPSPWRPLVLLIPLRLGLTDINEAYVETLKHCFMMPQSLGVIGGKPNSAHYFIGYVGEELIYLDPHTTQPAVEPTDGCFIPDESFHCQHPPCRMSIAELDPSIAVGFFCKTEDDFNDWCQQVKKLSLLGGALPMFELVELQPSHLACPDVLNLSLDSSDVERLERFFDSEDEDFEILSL
SENP1 inh = human SENP1 catalytic domain inhibitors, primary screen, biochemical, FRET, uHTS. Sentrin-specific protease 1 (Homo sapiens), Q9P0U3. recombinant SENP1 catalytic domain, CyPet-SUMO1-YPet FRET cleavage. inhibition, % at 10 µM. hit rate 0.21% among 360,000. AID 624204, 2012;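 active = inhibition at least 30% at 10 µM, raw YFP signal under a set limit, fluorescence ratio 0.5 to 1.5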;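 note: 0% = enzyme with DMSO and 100% = no enzyme wells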
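Assay system: hSENP1 catalytic domain, recombinant. Amount: SENP1 enzyme, 20 pM final. Schedule: 50 min reaction, RT, dark. Technique: FRET, CFP and YFP emission. Control set: no-enzyme wells low, DMSO-plus-enzyme wells high control.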
CSN deneddyl inh = inhibitors of CSN-mediated cullin deneddylation, primary screen, biochemical, fluorescence polarization, uHTS; AID 651999, 2013; hit rate 0.38% among 360,000; inhibition, % at 12.5 µM; Purified CSN, SCF-Nedd8-OG deneddylation;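 active = pattern-corrected inhibition above about 35%, with an unprinted fluorescence ratio check between 0.5 and 1.5, limit read from the data, passing the limit was not always enough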;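 note: 0% = enzyme with substrate and 100% = substrate without enzyme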
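Test system: Human Csn5 produced in HEK293T cells | Compound: 12.5 µM single point | Times: 90 min, room temperature | Signal: Fluorescence polarization readout | Read-out basis: % inhibition of substrate cleavage by Csn5 | Controls: no-enzyme wells high, enzyme-with-substrate wells low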
Rpn11 inh = Rpn11 (PSMD14) deubiquitinase inhibitors, primary screen, biochemical, fluorescence polarization, uHTS; inhibition, % at 20 µM; human 26S proteasome, Ub4-pepOG fluorescence polarization; 20S core pre-blocked with epoxomicin; hit rate 0.59% among 360,000;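 active = inhibition at 20 µM, scaled to each plate's controls, above about 33%, limit read from the data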
Target sequence (O00487 whole entry, looked up): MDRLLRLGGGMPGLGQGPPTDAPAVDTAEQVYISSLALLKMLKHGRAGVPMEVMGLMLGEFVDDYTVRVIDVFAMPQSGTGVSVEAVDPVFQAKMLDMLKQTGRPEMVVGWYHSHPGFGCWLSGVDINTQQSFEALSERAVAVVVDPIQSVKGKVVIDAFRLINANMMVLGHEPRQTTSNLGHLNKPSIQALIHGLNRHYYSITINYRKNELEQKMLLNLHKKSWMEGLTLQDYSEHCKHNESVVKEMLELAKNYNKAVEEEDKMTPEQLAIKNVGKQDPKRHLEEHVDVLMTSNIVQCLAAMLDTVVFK
TPT1 inh = Candida albicans TPT1 enzyme inhibitors, primary screen, biochemical, fluorescence polarization; tRNA 2'-phosphotransferase TPT1 (Candida albicans SC5314); recombinant caTPT1, FP RNA substrate dephosphorylation; AID 1962, 2009; hit rate 0.81% among 300,000; inhibition, % at 5 µM;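 active = inhibition above the mean of all tested compounds plus 3 SD, set per screening campaign, cut at about 24% in these data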;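 note: plate controls were DMSO alone for no effect and ferristatin control at 100 nM for full effect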
SENP1 inh conf = human SENP1 catalytic domain inhibitors, confirmation, biochemical, FRET endpoint, single concentration; recombinant SENP1, CyPet-SUMO1-YPet FRET cleavage; AID 651678, 2012; shares compounds with SENP1 inh; inhibition, % at 10 µM; hit rate 34% among 520; in the data active = inhibition mostly above about 35%, no sharp cut-off; inactive = mostly below about 32%;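 note: 0% = enzyme with DMSO and 100% = no enzyme control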
SENP1 kinetic = human SENP1 catalytic domain inhibitors, confirmation, biochemical, kinetic FRET, single concentration; shares compounds with SENP1 inh; recombinant SENP1, CyPet-SUMO1-YPet FRET kinetic cleavage; inhibition, % at 10 µM; hit rate 26% among 520; AID 651690, 2012; in the data active = inhibition mostly above about 32%, no sharp cut-off; inactive = mostly below about 29%;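 note: 0% = DMSO with enzyme and 100% = no enzyme substrate only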
CSN5 deneddyl = Csn5 deneddylation inhibitors, confirmation, biochemical, fluorescence polarization, single concentration, SCF-Nedd8OG substrate; shares compounds with CSN deneddyl inh; Csn5 deneddylation of SCF-Nedd8OG, 90 min; inhibition, % at 16.6 µM; hit rate 62% among 540; AID 720654, 2013; in the data active = inhibition above about 50%;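 note: 0% = DMSO with enzyme and 100% = no enzyme wells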
MMP2 cntr CSN = MMP-2 protease inhibition counter-screen, confirmation, counter-screen for CSN deneddylation inhibitor project, biochemical, fluorescence, single concentration. hit rate 33% among 540. recombinant MMP-2, FRET substrate fluorescence, 60 min. inhibition, % at 16.6 µM. shares compounds with CSN deneddyl inh;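 active = corrected plate-normalized z-score of 5 or more, or -5 or less, or inhibition of 15% or more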;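 note: plate controls were DMSO wells with enzyme for no effect and buffer wells lacking MMP-2 for full effect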
Thrombin counter = counter-screen for CSN deneddylation inhibitors: bovine thrombin inhibition; bovine thrombin cleavage of Ub4-pepOG, fluorescence polarization; AID 720656; inhibition, % at 16.6 µM; hit rate 49% among 540; shares compounds with CSN deneddyl inh;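 active = inhibition at or above a set limit, with a fluorescence interference ratio between 0.5 and a set maximum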
HNF4A confirm = change in HNF4A binding to DNA, retest, confirmation, biochemical, fluorescence polarization, FITC-DNA; shares compounds with HNF4A DNA FP; 1 h; activity change, % at 12.5 µM; hit rate 99% among 210; AID 1224897, 2016; call rule not given here
An asterisk follows results filed as active; x = not tested or not shown. Rows were chosen to be rich in hits. Some 2% of all compounds tested hit in one or more screens of this group.

SMILES	HNF4A DNA FP	ATG4B inh	SENP1 inh	CSN deneddyl inh	Rpn11 inh	TPT1 inh	CSN5 deneddyl	MMP2 cntr CSN	Thrombin counter	others
C#CCN1C=CC(=O)[C@@H](OC(=O)NCCC)[C@H]1c1ccccc1Br	-0.1	-3.4	0.3	-2.1	-4.5	x	x	x	x
O=C(N/N=C/c1coc2ccccc2c1=O)c1cc(Br)ccc1O	46.3*	3.7	-1.4	26.7	19.1	3.4	x	x	x	HNF4A confirm=34.9*
Cc1ccc(NC(=O)C2CC(=O)N(CCc3ccccc3)C2)c(C)c1 (stereo not given)	1.7	-2.5	-0.5	0.7	-3.2	3.0	x	x	x
COc1ccc(/C=C2\SC(=S)N(CCC(=O)NC3=NCCS3)C2=O)cc1OC	53.1*	-1.1	53.0*	-1.5	x	0.3	x	x	x	SENP1 inh conf=8.9;SENP1 kinetic=17.3;HNF4A confirm=77.3*
COC1C(CO)OC(n2c3c(Cl)cccc3c3c4c(c5c6cccc(Cl)c6[nH]c5c32)C(=O)NC4=O)C(O)C1O (stereo not given)	85.0	-4.3	-26.1	79.7*	x	x	196.8*	-18.6	4.7
O=C(N/N=C/c1c(O)ccc2ccccc12)c1ccc[n+](CCO)c1	1.9	-0.5	-9.1	6.8	14.8	10.1	x	x	x
O=[N+]([O-])c1ccc(N2N=C(c3ccccc3)CC2c2ccccc2O)cc1 (stereo not given)	86.2*	x	-24.5	56.0*	x	x	50.8*	-6.7	58.9*
N#C/C(=C/C1=C(N2CCOCC2)C(=C/c2cccc([N+](=O)[O-])c2)/CC1)C(=O)Nc1ccccc1F	48.6*	3.9	73.0*	53.2*	35.3	x	x	x	x	SENP1 inh conf=13.5;SENP1 kinetic=14.7;HNF4A confirm=64.8*
CC(=O)Oc1ccc(C(=O)Cc2ccc3ccccc3n2)c(O)c1C	37.8*	-3.1	49.0*	20.6	x	14.8	x	x	x	SENP1 inh conf=25.4;SENP1 kinetic=19.1;HNF4A confirm=50.0*
COc1ccccc1N(CC(=O)NCc1ccco1)S(=O)(=O)c1ccc(C)cc1	-25.4	5.6	-3.2	43.8*	-28.2	-1.4	61.6*	27.9*	6.3
CCOC(=O)c1c(-c2ccc(C)cc2)csc1NC(=O)/C(C#N)=C/c1ccc(O)c(OC)c1	55.2*	-8.3	-25.9	42.2*	x	x	x	x	x	HNF4A confirm=62.5*
Cc1ccc(CNC(=O)C2CSC3(C)CCC(=O)N23)cc1 (stereo not given)	-5.0	-4.8	0.8	0.1	6.7	x	x	x	x
O=C1CCCC2=C1C(c1ccco1)Nc1ccc3ccccc3c12 (stereo not given)	-32.7	8.3	-13.1	39.6*	-33.4	5.3	x	17.3*	7.8
CC(C)(C)c1ccc(Cn2c(=N)n(CC(O)c3ccco3)c3ccccc32)cc1 (stereo not given)	31.1	0.0	-35.7	67.8*	x	11.3	92.3*	-5.7	2.1
CN(C)c1ccc(/C=N/NC(=O)c2ccccc2)cc1	-2.0	-6.0	-2.0	8.9	0.5	-0.3	x	x	x
O=c1cc(CN2CCN(S(=O)(=O)c3cccc(Cl)c3)CC2)c2ccc(O)cc2o1	-6.8	4.1	-23.9	-4.5	3.8	x	x	x	x
CS(=O)(=O)c1ccc(-c2sc3ccccc3c2C(=O)N2CCN(c3ccc(F)cc3)CC2)cc1	3.0	0.8	1.5	-4.7	-0.2	x	x	x	x
COc1cc2c(c(O)c1OC)C1Cc3ccc(OC)c(OC)c3CN1CC2 (stereo not given)	0.1	x	-3.2	3.9	2.6	x	x	x	x
CC1CN(C(=O)C(C)OC(=O)c2ccc3ncsc3c2)CC(C)O1 (stereo not given)	1.7	-0.3	-2.9	-8.1	-11.1	x	x	x	x
CCOC(=O)CC1(C)c2nc(NC(C)=O)sc2Cc2sc(NC(C)=O)nc21	-3.3	x	-21.3	0.5	4.5	x	x	x	x
COc1cc(/C=C2/SC(=S)N(C)C2=O)ccc1OC(=O)c1ccco1	48.7*	-4.9	33.9*	25.0	16.3	7.2	x	x	x	SENP1 inh conf=32.3;SENP1 kinetic=27.2;HNF4A confirm=37.1*
Cc1c(-c2ccc(/C=N/NC(=O)C(=O)Nc3ccccc3F)o2)cccc1[N+](=O)[O-]	78.6*	-3.8	-34.5	15.2	x	-0.8	x	x	x	HNF4A confirm=35.1*
CC1N(C)c2cc(NC(=O)c3ccco3)ccc2C1(C)C (stereo not given)	52.5*	-2.4	-15.6	102.4	x	3.3	x	x	x	HNF4A confirm=40.7*
Cc1nc(SC(C(N)=O)c2ccccc2)c(C#N)c(C)c1C (stereo not given)	1.1	25.2	1.0	1.5	-3.0	0.3	x	x	x
C#CCOCCOCCOCCNc1nc(N2CCN(C(=O)CCCCCCCCCCNC(=O)[C@H](CCCCN)n3cc(CCO)nn3)CC2)nc(N2CCN(C(=O)CCCCCCCCCCNC(=O)[C@H](CCCCN)n3cc(CCCC(=O)O)nn3)CC2)n1	48.2*	-9.6	-3.8	6.3	-15.4	-1.1	x	x	x	HNF4A confirm=66.3*
CCc1c(C)sc2nc3c(C(=O)N4CCOCC4)cc(C(=O)c4ccccc4O)cn3c(=O)c12	11.6	-12.3	2.7	-6.1	19.3	1.9	x	x	x
COc1cc(C)c2sc3ccccc3c(=O)c2c1NCCN(C)C	13.0	x	-42.1	1.7	-7.5	x	x	x	x
COc1ccc(OCCNc2cc(Cl)ccc2[N+](=O)[O-])cc1	51.2*	-10.7	1.3	46.6*	x	4.2	x	x	x	HNF4A confirm=67.0*
O=C(CC(=O)c1ccccc1)CS(=O)(=O)c1ccccc1	1.6	-4.6	1.7	2.0	-2.1	x	x	x	x

Screening results deposited in PubChem by several laboratories.
